Compound activity from PubChem.
Lmaj promast – inhibitors of Leishmania major promastigote growth. Leishmania major promastigotes, resazurin fluorescence viability. inhibition, % at 10 µM. 200,000 tested, 9% active; in the data active = inhibition above about 50%;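 also: promastigotes grown with compound for 44 hours at 28 °C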
HCT116 PTEN-null – growth suppressors of cells with PTEN tumor suppressor deletion; HCT116 PTEN-null viability, CellTiter-Glo, 60 h; stronger effect = lower value; 140,000 tested, 1.2% active; viability, % at 10 µM;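 active = viability at or below a set limit, 4 SD under the median of all tested compounds, cut at about 3.7% in these data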;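 also: PTEN knockout HCT116 line with beta catenin targeted HCT116 as companion control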
HCT116 bCat-KO – beta-catenin-lacking colon tumor cell growth suppression. HCT116 beta-catenin knockout viability, CellTiter-Glo, 60 h; stronger effect = lower value. 140,000 tested, 1.5% active. viability, % at 10 µM;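 active = viability at or under a set limit, the compound median less 4 SD, cut at about 6% in these data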
TNAP inh no acc – TNAP (human) inhibition, acceptor-free conditions; P05186; purified TNAP, CDP-star luminescence, 30 min; inhibition, % at 20 µM; 200,000 tested, 0.26% active; AID 1012;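 active = tissue-nonspecific alkaline phosphatase inhibition above about 50% at 20 µM in the single-dose screen, limit read from the data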
Target sequence (P05186 whole entry, looked up): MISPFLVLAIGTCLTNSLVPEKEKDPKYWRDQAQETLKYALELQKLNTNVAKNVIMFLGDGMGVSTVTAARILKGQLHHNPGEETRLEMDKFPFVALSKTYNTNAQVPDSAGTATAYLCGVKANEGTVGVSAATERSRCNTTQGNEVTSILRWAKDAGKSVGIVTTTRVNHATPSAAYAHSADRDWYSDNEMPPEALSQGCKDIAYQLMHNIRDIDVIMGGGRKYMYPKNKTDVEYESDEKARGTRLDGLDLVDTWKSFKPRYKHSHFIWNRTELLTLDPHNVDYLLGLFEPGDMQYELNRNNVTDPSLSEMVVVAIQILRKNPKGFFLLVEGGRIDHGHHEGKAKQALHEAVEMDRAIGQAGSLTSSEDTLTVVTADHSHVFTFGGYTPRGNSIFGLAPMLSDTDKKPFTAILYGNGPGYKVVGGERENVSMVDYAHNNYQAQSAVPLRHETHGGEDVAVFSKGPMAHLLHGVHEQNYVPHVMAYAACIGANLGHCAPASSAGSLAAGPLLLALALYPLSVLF
TNAP act hi DEA – increases human TNAP activity under high phosphate acceptor concentration; activation factor at 20 µM; AID 1136; 200,000 tested, under 10 active; purified TNAP, CDP-star luminescence, 1 M DEA, 30 min; stronger effect = higher value; 0 = EDTA background, 1 = DMSO-only activity;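 active = activation factor at least 2 at 20 µM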
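system = human TNAP | amount = enzyme diluted 1/800 final | reagent = 100 µM CDP-star substrate | signal = luminescent substrate turnover signal | dosing = one dose, 20 µM | benchmarks = EDTA negative control, DMSO positive control | measure = activation factor | timing = 30 min reaction, room temperature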
TNAP inh hiacc – inhibitors of human TNAP at high phosphate acceptor concentration; P05186; purified TNAP, CDP-star luminescence, 1 M DEA; inhibition, % at 20 µM; 200,000 tested, 0.03% active;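 active = over 50% inhibition of tissue-nonspecific alkaline phosphatase at 20 µM in the single-dose screen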
Numbers stand for hits; n = inactive; x = no result shown. In the library only some 9.6% were active in any assay of this set; here they are far more common.

SMILES | Lmaj promast | HCT116 PTEN-null | HCT116 bCat-KO | TNAP inh no acc | TNAP act hi DEA | TNAP inh hiacc
CC(=O)c1c(C(C)=O)c(C)n(-c2ccc(C)c(NC(=O)c3ccccc3Cl)c2)c1C | 53 | n | n | n | n | n
COc1ccc(OC)c(-c2cc(C3CCN(c4ncccc4[N+](=O)[O-])CC3)[nH]n2)c1 | n | n | n | n | n | n
CCCCCCCCCn1c2c(c(=N)c3c1CCC3)CCCC2 | 100 | x | x | n | n | n
CC(C)CCN(CCC(C)C)C(CO)(CO)CO | n | x | x | n | n | n
CC(C)NC(=O)c1ccccc1NC(=O)C1COc2ccccc2O1 (stereo unspecified) | 55 | n | n | n | n | n
CN(CC(O)COC(c1ccccc1)c1ccccc1)C1CCCCC1 (stereo unspecified) | n | x | x | n | n | n
CC(C(=O)Nc1ccc(OCc2ccccc2)cc1)N1CCCC1 (stereo unspecified) | n | x | x | n | n | n
NS(=O)(=O)c1ccc(NC(=O)N2c3ccccc3Sc3ccccc32)cc1 | n | n | n | n | n | n
O=C(Cc1ccccc1Cl)NCCCn1ccnc1 | 62 | n | n | n | n | n
CCOc1cc(/C=C(\C#N)c2[nH]nc(N)c2C#N)ccc1O | 67 | n | n | n | n | n
Cc1cc(C)nc(SCC(=O)NC2=NN=C(c3ccc(Br)cc3)CS2)n1 | n | 2.8 | 1.5 | n | n | n
CCCc1cc2c(cc1NC(=O)c1ccc(Br)cc1)OCO2 | n | n | n | n | n | n
O=C(CSc1nc2ccccc2s1)N1N=C(c2cccs2)CC1c1ccc(F)cc1 (stereo unspecified) | n | n | n | n | n | n
O=C(NC1CCCC1)C(c1ccsc1)N(CCc1ccccc1)C(=O)Cc1cccs1 (stereo unspecified) | n | n | n | n | n | n
CC1=C(C(=O)OCC2CCCO2)C(c2ccc(C)o2)C2=C(CC(c3ccc(N(C)C)cc3)CC2=O)N1 (stereo unspecified) | 84.7 | n | n | n | n | n
CC(C)(C)n1nnnc1C(c1cccnc1)N1CCN(C(=O)c2ccco2)CC1 (stereo unspecified) | 68 | n | n | n | n | n
CCN(CC)S(=O)(=O)c1ccc(N2CCCCC2)c(NC(=O)/C=C/c2cc(OC)c(OC)c(OC)c2)c1 | 68.5 | n | n | n | n | n
Cc1nc2c(c3c1[nH]c1ccccc13)C(=O)CC(C)(C)C2 | 64 | n | n | n | n | n
CCN1CCCC1CNC(=O)c1ccc(Sc2ccc(F)cc2)c([N+](=O)[O-])c1 (stereo unspecified) | 100 | x | x | n | n | n
COc1cccc(CNC(=O)CSc2ccc(-c3cccs3)nn2)c1 | n | x | x | n | n | n
Cc1cc(C(=O)OCc2nnc(-c3ccccc3)o2)c(C)n1-c1ccccc1 | n | n | n | n | n | n
CCCCCCCCCCCC(=O)NC(C(=O)O)C(O)c1ccccc1 (stereo unspecified) | n | x | x | n | n | n
O=C(N/N=C/c1cccc(F)c1)c1c(O)c2c([nH]c1=O)CCCC2 | n | n | n | n | n | n
CCOc1nc(N2CCOCC2)nc(N2CCOCC2)n1 | n | x | x | n | n | n
COc1ccccc1OCc1ccc(C(=O)Nc2ccc(Cl)cn2)o1 | n | x | x | n | n | n
SMILES | Lmaj promast | HCT116 PTEN-null | HCT116 bCat-KO | TNAP inh no acc | TNAP act hi DEA | TNAP inh hiacc
Cc1ccccc1NS(=O)(=O)c1cc(C(=O)N2CCc3ccccc3C2)ccc1C | 88 | n | n | n | n | n
O=C(CCl)Nc1cccc(Oc2ccccc2)c1 | 98 | x | x | n | n | n
CCOC(=O)c1c(-c2ccc(C)cc2)csc1NC(=O)CCN1CC(C)OC(C)C1 (stereo unspecified) | 98 | n | n | n | n | n
CCOC(=O)c1sc(-c2ccc(Br)cc2)cc1N | n | x | n | n | n | n
COc1ccc(NS(=O)(=O)c2cc(NC(=O)C3CC3)ccc2N2CCCCC2)cc1 | 56 | x | x | n | n | n
c1ccc(CN2CCC(Nc3nc(-c4ccccc4)nc4ccccc34)CC2)cc1 | 100 | 1.6 | 1.6 | n | n | n
CCN(CC)CCn1nc2c3c(cccc3c1=O)-c1ccccc1-2 | 100 | x | x | n | n | n
